In assay [1] the target is T1, Cathepsin K (Homo sapiens, UniProt P43235).
T1 sequence (P43235 whole entry): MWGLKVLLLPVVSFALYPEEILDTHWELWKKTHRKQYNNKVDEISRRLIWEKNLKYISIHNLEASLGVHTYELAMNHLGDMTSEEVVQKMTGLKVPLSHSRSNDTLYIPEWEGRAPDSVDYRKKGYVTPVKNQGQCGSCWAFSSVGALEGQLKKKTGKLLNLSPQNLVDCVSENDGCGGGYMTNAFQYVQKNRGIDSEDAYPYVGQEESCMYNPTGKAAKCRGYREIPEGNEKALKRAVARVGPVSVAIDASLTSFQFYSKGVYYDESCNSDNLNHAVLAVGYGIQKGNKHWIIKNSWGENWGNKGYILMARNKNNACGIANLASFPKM
The assay can be described thus: Inhibition of recombinant human cathepsin K in fluorescence assay. An outline of the steps: (§1)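 Each recombinant human enzyme (cathepsin K, L or S) was assayed separately. IC50 values are the mean of two independent experiments, each performed in duplicate.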

The target in assay [2] is Procathepsin L (Homo sapiens, UniProt P07711). The assay can be described thus: Inhibition of recombinant human cathepsin L in a fluorescence assay. An outline of the steps:
as §1

The target of assay [3] is Cathepsin S (Homo sapiens, UniProt P25774). Briefly: Inhibition of recombinant human cathepsin S in a fluorescence assay. A digest of the protocol:
as §1

For assay [4], the target named is Cathepsin K (Oryctolagus cuniculus). The assay can be described thus: Eq. constant (Ki) for inhibition of Cathepsin K was determined by progress curves, following hydrolysis of Z-Phe-Arg- Amc in the absence and presence of compound.

A value given as a limit tells only on which side of the number the result lay.

A word on the IC50: it is the concentration that gives 50% inhibition. Usually Ki stands for the dissociation constant of the complex between target and ligand, obtained from inhibition or displacement.

Chain of Cathepsin S (P25774 whole entry): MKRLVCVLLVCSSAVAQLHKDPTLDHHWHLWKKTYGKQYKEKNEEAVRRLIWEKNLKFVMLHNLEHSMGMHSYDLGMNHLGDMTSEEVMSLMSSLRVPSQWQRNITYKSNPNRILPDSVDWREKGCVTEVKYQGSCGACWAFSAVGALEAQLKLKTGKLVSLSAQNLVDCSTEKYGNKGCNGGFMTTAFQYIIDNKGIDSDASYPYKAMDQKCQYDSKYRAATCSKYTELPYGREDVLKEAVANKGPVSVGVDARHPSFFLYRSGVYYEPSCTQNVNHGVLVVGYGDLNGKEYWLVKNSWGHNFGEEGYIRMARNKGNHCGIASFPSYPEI
Chain of Procathepsin L (P07711 whole entry): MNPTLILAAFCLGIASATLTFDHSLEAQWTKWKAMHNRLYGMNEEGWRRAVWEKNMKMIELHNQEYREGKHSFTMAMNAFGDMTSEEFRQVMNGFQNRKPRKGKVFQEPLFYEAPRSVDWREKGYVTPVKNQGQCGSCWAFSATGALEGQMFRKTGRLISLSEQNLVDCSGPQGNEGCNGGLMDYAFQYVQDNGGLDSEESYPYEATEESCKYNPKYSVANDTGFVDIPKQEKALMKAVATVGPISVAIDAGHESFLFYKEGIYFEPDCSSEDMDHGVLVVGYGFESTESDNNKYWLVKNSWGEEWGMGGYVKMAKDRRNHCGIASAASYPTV

Consider `COc1ccc(NCCNC(=O)[C@H](CC(C)C)NC(=O)c2ccc(C(C)C)cc2)cc1`, for which the 50% inhibitory concentration (IC50) in assay [1] is below 3 nM; in assay [2], 50 nM; in assay [3], 5700 nM.
With `COc1ccc(NCCNC(=O)[C@H](CC(C)C)NC(=O)c2ncn(-c3ccccc3Cl)n2)cc1`, the IC50 in assay [1] was 6 nM; in assay [2], 2300 nM; in assay [3], 1900 nM.
For `COc1ccc(NCCNC(=O)[C@H](CC(C)C)NC(=O)c2ccc(C(C)C)cn2)cc1`, in that order: below 3 nM, 1500 nM and 7200 nM.
For `CCCc1ccc(C(=O)N[C@@H](CC(C)C)C(=O)NCCNc2ccc(OC)cc2)cc1`, in that order: below 3 nM, below 30 nM and 1200 nM.
For `COc1ccc(NCCNC(=O)[C@H](CC(C)C)NC(=O)c2ccc(OCc3ccccc3)cc2)cc1`, the IC50 in assay [1] was 6 nM; in assay [2], above 10000 nM; in assay [3], 9500 nM. In addition, the Ki in assay [4] came out at 15 nM.
For `COc1ccc(NCCNC(=O)[C@H](CC(C)C)NC(=O)c2ncn(-c3cccc(Cl)c3Cl)n2)cc1`, in that order: 9 nM, above 10000 nM, 190 nM and 11 nM.

The values above are taken from ChEMBL document CHEMBL1135429, “Arylaminoethyl amides as novel non-covalent cathepsin K inhibitors” (J Med Chem, 2002).
